# Laboratory results from ChEMBL document CHEMBL3112579, “Inhibition of 5-oxo-6,8,11,14-eicosatetraenoic acid-induced activation of neutrophils and eosinophils by novel indole OXE receptor antagonists” (J Med Chem, 2014).
# pIC50: −log10 of the molar value. Calls of active or inactive are those of the source. The calls are words filed in the database; no cut-off is given here.
# Assays:
# Oxoeicosanoid receptor 1 [1] = target: T1, Oxoeicosanoid receptor 1 (Homo sapiens, UniProt Q8TDS5); experiment: Antagonist activity at OXE receptor (unknown origin) expressed in indo-1 loaded neutrophils assessed as inhibition of 5-oxo-ETE-induced calcium mobilization incubated for 2 mins prior to 5-oxo-ETE induction by spectrofluorometric analysis; type: functional
# T1 sequence (Q8TDS5 whole entry): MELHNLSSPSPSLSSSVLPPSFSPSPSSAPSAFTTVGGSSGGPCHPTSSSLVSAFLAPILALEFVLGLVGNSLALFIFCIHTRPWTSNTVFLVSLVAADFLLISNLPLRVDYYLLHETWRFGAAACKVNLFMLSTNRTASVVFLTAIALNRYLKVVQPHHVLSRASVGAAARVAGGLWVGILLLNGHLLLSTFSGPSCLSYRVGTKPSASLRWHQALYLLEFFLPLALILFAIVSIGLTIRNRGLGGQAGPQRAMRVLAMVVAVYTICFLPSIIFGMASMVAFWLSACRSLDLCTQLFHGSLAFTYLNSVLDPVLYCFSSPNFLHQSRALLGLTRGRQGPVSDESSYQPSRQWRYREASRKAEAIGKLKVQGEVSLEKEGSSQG
# Oxoeicosanoid receptor 1 [2] = target: T1, Oxoeicosanoid receptor 1; experiment: Antagonist activity at OXE receptor in human neutrophils assessed as inhibition of 5-oxo-ETE-induced calcium mobilization by spectrofluorometric analysis; type: functional
# Outline: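 Indo-1 AM-loaded human neutrophils (dextran, Ficoll, hypotonic lysis) in PBS with Ca++ 1.8 mM and Mg++ 1 mM, stirred at 37 °C, ex 331/em 410 nm. Vehicle (DMSO) or antagonist at varied concentrations, then 5-oxo-ETE (final 10 nM) 2 min later, then digitonin (0.1%) 1 min later for maximal signal. IC50s are means ± SE of per-experiment IC50 values.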
# [3] = Drug metabolism in Sprague-Dawley rat liver homogenates at 20 uM after 60 mins by reversed-phase HPLC analysis in presence of NADPH; type: ADME, tissue-based; conditions: read-out: Drug metabolism
# Outline: (§1)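 Male Sprague-Dawley rat liver homogenized in 0.25 M sucrose and spun at 600 × g for 10 min. Supernatant (0.8 ml) combined with phosphate buffer pH 7.4 (final 50 mM) and NADPH (final 1 mM). Compound (20 μM) incubated 60 min at 37 °C, stopped with ice-cold MeOH. Products analysed by reversed-phase HPLC with UV detection.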
# Liver [4] = experiment: Drug metabolism in Sprague-Dawley rat liver homogenates in presence of ATP, CoA, L-carnitine, NAD+; type: ADME, tissue-based; conditions: tissue homogenate
# Oxoeicosanoid receptor 1 [5] = target: T1, Oxoeicosanoid receptor 1; experiment: Potency index, ratio of compound activity to Gue1654 activity for antagonism of OXE receptor (unknown origin) expressed in anti-CD49d-labeled eosinophils assessed as inhibition of 5-oxo-ETE-induced F-actin polymerization
# [6] = target: T2, fMet-Leu-Phe receptor (Homo sapiens) (UniProt P21462); experiment: Antagonist activity at FPR1 receptor (unknown origin) expressed in indo-1 loaded neutrophils assessed as inhibition of fMLP-induced calcium mobilization at 10 uM by spectrofluorometric analysis; type: functional
# T2 sequence (whole entry): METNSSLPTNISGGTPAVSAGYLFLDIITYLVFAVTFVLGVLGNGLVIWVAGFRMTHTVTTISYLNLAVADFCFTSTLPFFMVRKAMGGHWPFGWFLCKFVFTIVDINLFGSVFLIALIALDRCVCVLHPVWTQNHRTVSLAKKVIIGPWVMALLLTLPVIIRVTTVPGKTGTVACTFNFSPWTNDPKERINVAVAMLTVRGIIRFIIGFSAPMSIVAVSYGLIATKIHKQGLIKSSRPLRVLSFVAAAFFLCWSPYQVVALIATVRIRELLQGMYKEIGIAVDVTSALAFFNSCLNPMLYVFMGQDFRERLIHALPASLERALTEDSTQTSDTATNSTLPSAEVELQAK
# Outline: (§2)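 Human blood neutrophils (dextran sedimentation, Ficoll, hypotonic lysis) loaded with indo-1 AM. Ca++ 1.8 mM and Mg++ 1 mM added to the cuvette. Read at 37 °C with stirring, ex 331/em 410 nm. Vehicle or antagonist (10 μM) added, 5-oxo-ETE (10 nM) 2 min later, second agonist (LTB4, PAF, fMLP or IL-8) after a further 2 min, digitonin (0.1%) 1 min later for maximal fluorescence. Two independent experiments.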
# Oxoeicosanoid receptor 1 [7] = target: T1, Oxoeicosanoid receptor 1; experiment: Antagonist activity at OXE receptor (unknown origin) expressed in anti-CD49d-labeled neutrophils assessed as inhibition of 5-oxo-ETE-induced F-actin polymerization preincubated for 5 mins followed by 5-oxo-ETE induction measured after 20 secs by flow cytometric analysis
# Outline: (§3)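 Unfractionated human leukocytes (dextran sedimentation, hypotonic lysis) stained 30 min on ice with APC-anti-CD49d, 5.5×10^6 cells/ml in PBS with Ca++/Mg++. Preincubated 5 min at 37 °C with vehicle or inhibitor, then 5-oxo-ETE (final 10 nM) for 20 s. Fixed in formaldehyde (final 8.5%), permeabilized with lysophosphatidylcholine, NBD-phalloidin (final 0.3 μM) overnight at 4 °C, flow cytometry. Eosinophils gated as high side scatter/high CD49d, neutrophils as high side scatter/low CD49d.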
# Oxoeicosanoid receptor 1 [8] = target: T1, Oxoeicosanoid receptor 1; experiment: Antagonist activity at OXE receptor (unknown origin) expressed in anti-CD49d-labeled eosinophils assessed as inhibition of 5-oxo-ETE-induced F-actin polymerization preincubated for 5 mins followed by 5-oxo-ETE induction measured after 20 secs by flow cytometric analysis
# Outline: as §3, with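 “s.” for “s. Fixed in formaldehyde (final 8.5%), permeabilized with lysophosphatidylcholine, NBD-phalloidin (final 0.3 μM) overnight at 4 °C, flow cytometry.”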
# Homo sapiens = species on record: Homo sapiens; experiment: Antagonist activity at interleukin-8 receptor (unknown origin) expressed in indo-1 loaded neutrophils assessed as inhibition of IL-8-induced calcium mobilization by spectrofluorometric analysis; outline: as §2
# [9] = target: Platelet-activating factor receptor (Homo sapiens) (UniProt P25105); experiment: Antagonist activity at PAF receptor (unknown origin) expressed in indo-1 loaded neutrophils assessed as inhibition of PAF-induced calcium mobilization at 10 uM by spectrofluorometric analysis; type: functional; outline: as §2
# Platelet-activating factor receptor (Homo sapiens), sequence (P25105 whole entry): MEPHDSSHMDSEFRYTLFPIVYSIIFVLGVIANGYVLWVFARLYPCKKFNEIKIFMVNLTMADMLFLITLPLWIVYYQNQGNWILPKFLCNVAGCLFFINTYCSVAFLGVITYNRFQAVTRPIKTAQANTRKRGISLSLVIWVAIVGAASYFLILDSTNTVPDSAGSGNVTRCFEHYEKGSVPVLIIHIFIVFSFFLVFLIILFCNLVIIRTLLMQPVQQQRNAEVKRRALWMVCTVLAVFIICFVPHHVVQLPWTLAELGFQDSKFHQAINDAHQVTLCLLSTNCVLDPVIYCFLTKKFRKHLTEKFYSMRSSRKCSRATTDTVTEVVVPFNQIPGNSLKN
# Oxoeicosanoid receptor 1 [10] = target: T1, Oxoeicosanoid receptor 1; experiment: Potency index, ratio of compound activity to Gue1654 activity for antagonism of OXE receptor (unknown origin) expressed in anti-CD49d-labeled neutrophils assessed as inhibition of 5-oxo-ETE-induced F-actin polymerization
# [11] = target: Leukotriene B4 receptor 1 (Homo sapiens) (UniProt Q15722); experiment: Antagonist activity at LTB4 receptor (unknown origin) expressed in indo-1 loaded neutrophils assessed as inhibition of LTB4-induced calcium mobilization at 10 uM by spectrofluorometric analysis; type: functional; outline: as §2
# Leukotriene B4 receptor 1 (Homo sapiens), sequence (Q15722 whole entry): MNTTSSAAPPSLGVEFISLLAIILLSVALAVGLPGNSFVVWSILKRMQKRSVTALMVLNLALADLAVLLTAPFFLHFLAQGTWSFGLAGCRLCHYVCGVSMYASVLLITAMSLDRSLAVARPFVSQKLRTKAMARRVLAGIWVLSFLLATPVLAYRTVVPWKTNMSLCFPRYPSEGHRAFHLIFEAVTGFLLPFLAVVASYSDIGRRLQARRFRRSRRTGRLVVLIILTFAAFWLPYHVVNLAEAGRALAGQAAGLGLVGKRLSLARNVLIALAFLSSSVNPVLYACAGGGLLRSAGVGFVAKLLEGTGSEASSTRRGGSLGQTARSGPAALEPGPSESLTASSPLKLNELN
# Liver [12] = experiment: Drug metabolism in Sprague-Dawley rat liver homogenates assessed as metabolite retention time at 20 uM by reversed-phase HPLC analysis; type: ADME, tissue-based; conditions: tissue homogenate; outline: as §1
# Rattus norvegicus = experiment: Drug metabolism in […] in presence of NADPH; type: ADME
# Liver [13] = experiment: Drug metabolism in Sprague-Dawley rat liver homogenates assessed as retention time of unmetabolized compound at 20 uM by reversed-phase HPLC analysis; type: ADME, tissue-based; conditions: tissue homogenate; outline: as §1
structure (smiles),measurement,setting,value
CCCCCCc1ccc2ccn(C(=O)CCCC(=O)O)c2c1,inhibition,Oxoeicosanoid receptor 1 [1],Active
CCCCC/C=C\C[C@H](O)/C=C/C=C/C=C/C(=O)CCCC(=O)O,pIC50,Oxoeicosanoid receptor 1 [2],5.60
CCCCCCc1c(C(=O)CC(C)CC(=O)O)c2ccccc2n1C (centres undefined),pIC50,Oxoeicosanoid receptor 1 [1],6.50
CCCCCCc1cccc2ccn(C(=O)CCCC(=O)O)c12,inhibition,Oxoeicosanoid receptor 1 [1],Active
CCCCCCc1cc2ccccc2n1C(=O)CCCC(=O)O,pIC50,Oxoeicosanoid receptor 1 [1],5.95
CCCC/C=C/c1cc2ccccc2n1C(=O)CCCC(=O)O,pIC50,Oxoeicosanoid receptor 1 [1],5.39
CCCCc1cc2ccccc2n1C(=O)CCCC(=O)O,pIC50,Oxoeicosanoid receptor 1 [1],4.86
CCCCCCn1cc(C(=O)CCCC(=O)O)c2ccccc21,inhibition,Oxoeicosanoid receptor 1 [1],Active
CCCCCCCCC/C=C\c1cc2ccccc2n1C(=O)CCCC(=O)O,pIC50,Oxoeicosanoid receptor 1 [1],6.26
CCCCC/C=C\C[C@H](O)/C=C/C=C\C=C\C(=O)CCCC(=O)O,pIC50,Oxoeicosanoid receptor 1 [2],6.30
CCCCCCc1c(C(=O)CC(C)CC(=O)O)c2cc(Br)ccc2n1C (centres undefined),pIC50,Oxoeicosanoid receptor 1 [1],7.59
CCCCCCc1cc2ccc(Br)cc2n1C(=O)CC(C)CC(=O)O (centres undefined),pIC50,Oxoeicosanoid receptor 1 [1],7.52
CCCCCCc1c(C(=O)CCCC(=O)O)c2ccccc2n1C,pIC50,Oxoeicosanoid receptor 1 [1],5.22
CCCCCCc1cc2ccccc2n1C(=O)CCC(=O)O,pIC50,Oxoeicosanoid receptor 1 [1],< 4.52
O=C(O)CCCC(=O)n1ccc2ccccc21,pIC50,Oxoeicosanoid receptor 1 [1],< 4.52
CCCCCCCCc1cc2ccccc2n1C(=O)CCCC(=O)O,pIC50,Oxoeicosanoid receptor 1 [1],6.24
CCCCCCc1ccc2c(ccn2C(=O)CCCC(=O)O)c1,inhibition,Oxoeicosanoid receptor 1 [1],Active
CCCCCCc1cc2ccccc2n1C(=O)CC1(CC(=O)O)CC1,pIC50,Oxoeicosanoid receptor 1 [1],5.79
CCCCCCCCCCCc1cc2ccccc2n1C(=O)CCCC(=O)O,pIC50,Oxoeicosanoid receptor 1 [1],6.15
CCCCCCc1c(C(=O)CC(C)CC(=O)O)c2cc(Cl)ccc2n1C (racemic),"metabolised at 1 h, 20 µM",[3],2%
same,Drug metabolism,Liver [4],Not Active
same,Ratio,Oxoeicosanoid receptor 1 [5],10
same,inhibition,[6],inactive
same,inhibition,Oxoeicosanoid receptor 1 [7],Active
same,pIC50,Oxoeicosanoid receptor 1 [8],7.48
same,inhibition,Homo sapiens,inactive
same,inhibition,[9],inactive
same,Ratio,Oxoeicosanoid receptor 1 [10],10
same,inhibition,[11],inactive
same,Retention_time,Liver [12],14.1 min
same,Drug metabolism,Rattus norvegicus,Active
CCCCCCc1c(C)c2ccccc2n1C(=O)CC(C)CC(=O)O (centres undefined),pIC50,Oxoeicosanoid receptor 1 [1],6.87
CCCCCCc1cc2ccccc2n1C(=O)CC(C)(C)CC(=O)O,pIC50,Oxoeicosanoid receptor 1 [1],4.96
CCCCCCCc1cc2ccccc2n1C(=O)CCCC(=O)O,pIC50,Oxoeicosanoid receptor 1 [1],6.12
CCCCCc1cc2ccccc2n1C(=O)CCCC(=O)O,pIC50,Oxoeicosanoid receptor 1 [1],5.67
CCCCCCc1cc2ccc(OC)cc2n1C(=O)CC(C)CC(=O)O (centres undefined),pIC50,Oxoeicosanoid receptor 1 [1],6.49
CCCCCCc1c(C(=O)CCCC(=O)O)c2cc(Cl)ccc2n1C,pIC50,Oxoeicosanoid receptor 1 [1],6.25
CCCCCCc1cc2cc(Br)ccc2n1C(=O)CC(C)CC(=O)O (centres undefined),pIC50,Oxoeicosanoid receptor 1 [1],6.20
CCCCCCc1c(C(=O)CC(C)CC(=O)O)c2ccc(Cl)cc2n1C (centres undefined),pIC50,Oxoeicosanoid receptor 1 [1],7.09
CCCCCCc1nc2ccccc2cc1C(=O)CCCC(=O)O,pIC50,Oxoeicosanoid receptor 1 [1],< 4.52
CCCCCCc1cn(C(=O)CCCC(=O)O)c2ccccc12,inhibition,Oxoeicosanoid receptor 1 [1],Active
CCCCCCc1cc2ccc(Cl)cc2n1C(=O)CC(C)CC(=O)O (racemic),"metabolised at 1 h, 20 µM",[3],12%
same,Drug metabolism,Liver [4],Not Active
same,Retention_time,Liver [13],30.2 min
same,inhibition,[6],inactive
same,inhibition,Oxoeicosanoid receptor 1 [7],Active
same,inhibition,Homo sapiens,inactive
same,inhibition,[9],inactive
same,inhibition,[11],inactive
same,Retention_time,Liver [12],18.2 min
same,Drug metabolism,Rattus norvegicus,Active
CCCCCCc1[nH]c2ccccc2c1C(=O)CCCC(=O)O,pIC50,Oxoeicosanoid receptor 1 [1],5.01
same,inhibition,Oxoeicosanoid receptor 1 [1],50%
CCCCCCc1cc2cc(Cl)ccc2n1C(=O)CC(C)CC(=O)O (centres undefined),pIC50,Oxoeicosanoid receptor 1 [1],6.85
